{
  "source": "paper PMC8603004",
  "about": "(EFSA Journal, 2021)",
  "key": {"[1]": {"experiment": "Second in vivo toxicokinetic study, metabolic profile in gut and plasma", "parameters": "species or system male Wistar rats", "conditions": "urine 0 to 2 h of one animal, after 500 mg/kg bw 14C‐3‐NOP", "how_it_was_run": "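Single oral dose of 500 mg/kg bw 14C-labelled test compound to male Wistar rats. One animal per time point was killed at 1, 2 and 3 h post-dose and blood was collected. Stomach, small intestine, caecum and colon contents were removed for total radioactivity. Metabolites were characterised by NMR and/or LC/MS.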"}, "[2]": {"experiment": "First in vivo toxicokinetic study", "parameters": "species or system male Wistar rats", "conditions": "after 500 mg/kg bw 14C‐3‐NOP", "how_it_was_run": "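Male Wistar rats received a single oral dose of 500 mg/kg bw 14C-labelled test compound under OECD TG 417 and were killed 48 h post-dose. Total radioactivity was measured in plasma, excreta and selected organs and tissues. Tissue levels were expressed as μg test-compound-eq/g and recovery as % of applied dose.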"}, "[3]": {"experiment": "ADME of 14C‐3‐NOP following single or multiple oral administration", "assay_type": "in vivo, rat", "conditions": "500 mg/kg 14C‐3‐NOP, 1 h"}, "[4]": {"tested_on": "testes and epididymides; Sertoli cells", "experiment": "Mechanistic toxicity studies", "parameters": "species or system rats, dogs and non‐human primates"}, "[5]": {"tested_on": "peripheral blood reticulocytes", "experiment": "In vivo micronucleus assay of NOPA in peripheral blood reticulocytes", "parameters": "species or system Fischer 344 Big Blue rats", "conditions": "days 4 and 29", "how_it_was_run": "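Fischer 344 Big Blue rats, six per sex per group, were given the metabolite by oral gavage once daily for 28 days at 10 mL/kg in phosphate-buffered saline, pH 7.4. Males received 0, 150, 300 or 600 mg/kg bw/day and females 0, 250, 500 or 1,000 mg/kg bw/day. Peripheral blood was sampled on days 4 and 29, and micronucleated reticulocytes were counted by flow cytometry. Kit positive-control samples were run; there was no concurrent positive group.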"}, "[6]": {"tested_on": "whole blood human lymphocytes", "experiment": "In vitro micronucleus test of NOPA", "assay_type": "cell-based", "conditions": "229 to 1,321 μg/mL, with and without metabolic activation", "how_it_was_run": "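GLP micronucleus test (OECD TG 487) on the metabolite (purity 98.4%) in human whole-blood lymphocytes. Three concentrations from 229 to 1,321 μg/mL (top about 10 mmol/L) were analysed. Treatments were a short exposure (4 + 20 h recovery) with and without metabolic activation, and a continuous treatment without activation. Micronuclei were scored.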"}, "[7]": {"tested_on": "CByB6F1 Hybrid mice", "experiment": "28‐day oral gavage study with toxicokinetic evaluation of NOPA", "assay_type": "in vivo", "conditions": "both sexes"}, "[8]": {"experiment": "28‐day oral gavage study with toxicokinetic evaluation of NOPA", "assay_type": "in vivo, CByB6F1 Hybrid mice", "conditions": "CByB6F1 Hybrid, mouse, plasma, oral, 700 mg/kg"}, "[9]": {"experiment": "Consumer exposure calculation to NOPA"}, "[10]": {"tested_on": "Holstein Friesian dairy cows", "experiment": "Tolerance study in dairy cows", "assay_type": "in vivo"}, "[11]": {"experiment": "Tolerance study in dairy cows", "assay_type": "in vivo", "conditions": "female, Holstein Friesian, cattle, liver, kidney, muscle, fat, oral"}, "[12]": {"tested_on": "Salmonella Typhimurium strains TA1535, TA1537, TA98, TA100, and Escherichia coli strain WP2 uvrA", "experiment": "Bacterial reverse mutation assay of NOPA", "assay_type": "cell-based", "conditions": "strains TA1535 and TA100, presence and absence of S9 mix, up to 5,000 μg/plate", "how_it_was_run": "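Plate-incorporation reverse mutation test on the metabolite in S. Typhimurium TA1535, TA1537, TA98 and TA100 and E. coli WP2 uvrA, with and without liver microsomal activation. Concentrations were 3, 10, 33, 100, 333, 1,000, 2,500 and 5,000 μg/plate. Each concentration and each control was plated in triplicate, and positive and negative controls were included.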"}, "[13]": {"experiment": "Second goat experiment, pre‐dosed 5 days", "assay_type": "in vivo, lactating goat"}, "[14]": {"experiment": "ADME in four lactating cows", "assay_type": "in vivo"}, "[15]": {"experiment": "ADME in a lactating goat", "assay_type": "in vivo"}, "[16]": {"experiment": "Feeding study 1 in beef cattle, NOPA in plasma", "assay_type": "in vivo", "conditions": "bovine, oral, 284 mg/kg"}},
  "note": "Where “and” joins values, the source holds several entries; their conditions need not be identical. Equal entries are not always repeated.",
  "data": [
    {"compound": "O=C(O)C1OC(OCCCO[N+](=O)[O-])C(O)C(O)C1O", "note": "(stereo not shown) [glucuronide of 3‐NOP]", "values": [
      {"measurement": "Urinary metabolite, share of the urine radioactivity", "setting": "[1]", "result": 11, "unit": "%"}
    ]},
    {"compound": "O=C(O)CCO", "note": "[3‐HPA, 3‐hydroxy‐propionic acid]", "values": [
      {"measurement": "Urinary metabolite, share of the urine radioactivity", "setting": "[1]", "result": 58, "unit": "%"},
      {"measurement": "Urinary metabolite, share of the dose administered", "setting": "[2]", "result": 7.2, "unit": "%"},
      {"measurement": "Urinary metabolite, share of the urine radioactivity", "setting": "[2]", "result": 47.5, "unit": "%"},
      {"measurement": "Metabolite in epididymis", "setting": "[3]", "result": 60, "unit": "% TRR"},
      {"measurement": "Metabolite in testes", "setting": "[3]", "result": 84, "unit": "% TRR"},
      {"measurement": "Metabolite in the small intestine", "setting": "[3]; females", "result": "46.5 % of TRR"},
      {"measurement": "Metabolite in the small intestine", "setting": "[3]; males", "result": "34.8 % of TRR"},
      {"measurement": "Testicular/epididymal findings", "setting": "[4]; 10 days after sc administration", "result": "absence of any testicular/epididymal abnormality"}
    ]},
    {"compound": "O=C(O)CCO[N+](=O)[O-]", "note": "[NOPA, 3‐nitrooxypropionic acid]", "values": [
      {"measurement": "Incidence of MN‐RETs", "setting": "[5]", "result": "No significant increases in the incidence of MN‐RETs"},
      {"measurement": "Frequency of micronuclei", "setting": "[6]", "result": "No significant increase in the frequency of micronuclei"},
      {"measurement": "Urinary metabolite, share of the urine radioactivity", "setting": "[1]", "result": 20, "unit": "%"},
      {"measurement": "Time of rapid increase of NOPA plasma concentration", "setting": "[7]", "result": "< 1", "unit": "h"},
      {"measurement": "half-life", "setting": "[8]; female", "result": "42 to 72", "unit": "min"},
      {"measurement": "half-life", "setting": "[8]; male", "result": "30 to 84", "unit": "min"},
      {"measurement": "Consumer exposure, maximum HRP", "setting": "[9]; Adolescents", "result": 0.2260, "unit": "μg/kg bw per day"},
      {"measurement": "Consumer exposure, maximum HRP", "setting": "[9]; Adults", "result": 0.1293, "unit": "μg/kg bw per day"},
      {"measurement": "Consumer exposure, maximum HRP", "setting": "[9]; Elderly", "result": 0.1162, "unit": "μg/kg bw per day"},
      {"measurement": "Consumer exposure, maximum HRP", "setting": "[9]; Infants", "result": 0.4542, "unit": "μg/kg bw per day"},
      {"measurement": "Consumer exposure, maximum HRP", "setting": "[9]; Other children", "result": "0.6 μg/kg bw per day and 0.5952 μg/kg bw per day"},
      {"measurement": "Consumer exposure, maximum HRP", "setting": "[9]; Toddlers", "result": 0.4674, "unit": "μg/kg bw per day"},
      {"measurement": "Consumer exposure, maximum HRP", "setting": "[9]; Very elderly", "result": 0.1266, "unit": "μg/kg bw per day"},
      {"measurement": "Maximum HRP as share of the established ADI", "setting": "[9]; other children, ADI 1 mg/kg bw per day", "result": 0.06, "unit": "%"},
      {"measurement": "NOPA in milk, median of samples above 1 μg/kg", "setting": "[10]; 80 mg 3‐NOP/kg feed DM", "result": 1.74, "unit": "µg/kg"},
      {"measurement": "NOPA in milk, median of samples above 1 μg/kg", "setting": "[10]; 100 mg 3‐NOP/kg feed DM, 7 cows", "result": 1.52, "unit": "µg/kg"},
      {"measurement": "concentration at 57 day", "setting": "[11]", "result": "< 5", "unit": "ng/g"},
      {"measurement": "Gene mutations in bacteria", "setting": "[12]", "result": "induced gene mutations by base pair substitutions"},
      {"measurement": "Nitrate esters in the aqueous phase of plasma, not detectable (LOD)", "setting": "[13]; LOD ≤ 0.07", "result": "< 0.07", "unit": "mg/kg"},
      {"measurement": "Nitrate esters in the aqueous milk fraction, not detectable (LOD)", "setting": "[13]; LOD ≤ 0.21", "result": "< 0.21", "unit": "mg/kg"},
      {"measurement": "Amount in urine, not detected above the LOQ", "setting": "[14]; any urine sample", "result": "≤ 0.1 % of the dose"},
      {"measurement": "3‐NOP and NOPA in total excreta, worst‐case scenario", "setting": "[14]; dairy cows", "result": "≤ 0.2", "unit": "%"},
      {"measurement": "Residue in milk, not found above the LOQ", "setting": "[14]; in vivo", "result": "< 8", "unit": "μg 3‐NOP‐equivalents/kg"},
      {"measurement": "Residue in tissues, not found above the LOQ", "setting": "[14]; in vivo", "result": "< 21", "unit": "μg 3‐NOP‐equivalents/kg"},
      {"measurement": "Susceptibility of Sertoli cells from dogs", "setting": "[4]; ex vivo/in vitro cultures of seminiferous tubuli", "result": "not susceptible"},
      {"measurement": "Nitrate esters in milk, not detectable (LOD)", "setting": "[15]; milk collected 0–8 h post‐dose", "result": "< 0.82", "unit": "mg 3‐NOP‐equivalent/kg"},
      {"measurement": "Nitrate esters in milk, not detectable (LOD)", "setting": "[15]; milk collected 8–24 h post‐dose", "result": "< 0.43", "unit": "mg 3‐NOP‐equivalent/kg"},
      {"measurement": "concentration at 180 min", "setting": "[16]", "result": "22.3 to 207", "unit": "ng/mL"}
    ]}
  ]
}
